# PubChem BioAssay
# The source made the active and inactive calls.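 The calls were made as follows, unless noted: active = duplicate-averaged activation above buffer control mean plus 5 SD of those controls; inactive = the rest.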
# Test system: not listed separately
# Test: nonspecific flux increase, KCNQ1-free cells – parental CHO cells, counter-screen for KCNQ1 potentiator project (AID 493006)
# Details: parental CHO-K1 cells, FluxOR thallium flux, at 10 µM; hits give high values
# Outline: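 Test system: parental CHO-K1 cells, FluxOR dye-loaded / Probe or stimulus: potassium plus thallium depolarizing stimulus, 5x stock 12.5 mM K2SO4, Tl2SO4 / Timing: overnight 37 °C plating, 90 min dye, 20 min dark compound / Measured by: kinetic thallium-flux fluorescence / Read-out: max-minus-min fluorescence over baseline, percent of buffer-to-R-L3 span / Benchmarks: buffer and R-L3 controls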
row,Compound,outcome
1,CCn1c2ccccc2c2cc(CC(N)=O)ccc21,inactive
2,CC(NC(=O)c1ccco1)C(=O)N(C)Cc1ccc(C(F)(F)F)cc1 (stereo not given),inactive
3,C/C(=N\Nc1nc(C)c(C)s1)c1ccc([N+](=O)[O-])cc1,inactive
4,COc1cccc(-c2nc(=S)c3c(o2)CCCC3)c1,inactive
5,O=C(NC(=S)Nc1ccccc1)c1cncc(C#Cc2ccccc2)c1,inactive
6,CN(C)CCCN(C(=O)CCOc1ccccc1)c1nc2c(F)cccc2s1,inactive
7,Cc1cccc(OCc2n[nH]c(=S)n2C2CCCCC2)c1,inactive
8,COc1cc(OC)cc(-c2nnc(Nc3nc4c(F)cccc4s3)o2)c1,inactive
9,O=C(NC1(O)C(=O)c2ccccc2C1=O)c1ccc(C(F)(F)F)cc1,inactive
10,Cn1c(O)c(N=NC(=S)Nc2ccccc2F)c2cc(S(=O)(=O)N3CCOCC3)ccc21,inactive
11,O=C(O)CCn1c(-c2ccccc2)cc2ccccc21,inactive
12,S=c1[nH]nc(-c2ccco2)n1/N=C/C(Cl)=C/c1ccccc1,inactive
13,N#CC(c1ccccc1)c1ccc2c(C(F)(F)F)cc(C(F)(F)F)nc2n1 (stereo not given),inactive
14,CCOC(=O)SC1=N/C(=C\c2ccc(N(C)C)cc2)C(=O)S1,inactive
15,NNc1nc2c(F)cc(F)cc2s1,inactive
16,CCCCn1c(=O)[nH]c(=O)c2c1nc(Cn1ncc(Cl)c(Cl)c1=O)n2CCC,inactive
17,O=C(N/C(=C\c1ccc([N+](=O)[O-])cc1)C(=O)N1CCCCC1)c1ccco1,inactive
18,O=C(CNC(=S)NC(=O)c1ccc(Br)o1)c1ccccc1,inactive
19,Cc1ccc(Nc2ccc([N+](=O)[O-])cn2)cc1Cl,inactive
20,CCN(Cc1ccccc1)C1CCN(Cc2ccccc2)CC1,inactive

row,Compound,outcome
1,Cc1ccc(/C(O)=C/C(=O)C(=O)NNC(=O)C(O)(c2ccccc2)c2ccccc2)cc1,inactive
2,S=c1[nH]nc(COc2ccccc2)n1/N=C/c1ccc(Cl)cc1Cl,inactive
3,O=C(NC(=S)Nc1ccc(Cl)cn1)c1cccs1,inactive
4,CSc1nc(SCC(=O)O)c2sc3nc(-c4ccccc4)c4c(c3c2n1)CCC4,inactive
5,O=C(NC(=S)Nc1ccc(CN2CCOCC2)cc1)c1ccc(-c2cccc(Cl)c2)o1,inactive
6,Cn1c(SCC(=O)NC2CC2)nnc1-c1cccs1,inactive
7,CCCOc1ccccc1NS(=O)(=O)c1ccc2[nH]c(=O)[nH]c2c1,inactive
8,O=C(NNc1cc(N2CCOCC2)nc(N2CCOCC2)n1)C12CC3CC(CC(C3)C1)C2,inactive
9,CCOc1cccc(/C=N/NC(=O)C2CCCC2)c1O,inactive
10,COc1ccc(C(=O)NNC(=O)C(=O)NCc2ccccc2)cc1,inactive
11,CCCCNC(=O)CCc1c(C)nc2c(c(C)nn2-c2ccccc2)c1C,inactive
12,Cn1c(=O)cc(NCc2ccccc2)[nH]c1=O,inactive
13,S=c1[nH]cnc2scc(-c3ccc(Br)cc3)c12,inactive
14,COC(=O)C1=C(C)N(c2ccc(F)c(Cl)c2)C(=O)C1,inactive
15,COc1cccc(NC(=S)NC(=O)c2c(Cl)c(C)nn2C)c1,inactive
16,CCN(CC)S(=O)(=O)c1ccc(NC(=O)c2cccnc2Cl)c(NC(=O)c2cccnc2Cl)c1,inactive
17,CCOC(=O)c1c(C)cccc1OCC(N)=O,inactive
18,COCCOC(=O)/C(=C/c1ccc(OC(=O)c2ccccc2)cc1)C(C)=O,inactive
19,Cc1cccc(C(=O)NC(=S)NNC(=O)COc2c(C)cccc2C)c1,inactive
20,COc1ccc(C(=O)/C=C/C(=O)N(CC(=O)NC2CCCCC2)Cc2ccccc2)c(O)c1,inactive

# Molecular target: Potassium voltage-gated channel subfamily KQT member 1 (Homo sapiens) (UniProt P51787)
# Sequence (P51787 whole entry, looked up): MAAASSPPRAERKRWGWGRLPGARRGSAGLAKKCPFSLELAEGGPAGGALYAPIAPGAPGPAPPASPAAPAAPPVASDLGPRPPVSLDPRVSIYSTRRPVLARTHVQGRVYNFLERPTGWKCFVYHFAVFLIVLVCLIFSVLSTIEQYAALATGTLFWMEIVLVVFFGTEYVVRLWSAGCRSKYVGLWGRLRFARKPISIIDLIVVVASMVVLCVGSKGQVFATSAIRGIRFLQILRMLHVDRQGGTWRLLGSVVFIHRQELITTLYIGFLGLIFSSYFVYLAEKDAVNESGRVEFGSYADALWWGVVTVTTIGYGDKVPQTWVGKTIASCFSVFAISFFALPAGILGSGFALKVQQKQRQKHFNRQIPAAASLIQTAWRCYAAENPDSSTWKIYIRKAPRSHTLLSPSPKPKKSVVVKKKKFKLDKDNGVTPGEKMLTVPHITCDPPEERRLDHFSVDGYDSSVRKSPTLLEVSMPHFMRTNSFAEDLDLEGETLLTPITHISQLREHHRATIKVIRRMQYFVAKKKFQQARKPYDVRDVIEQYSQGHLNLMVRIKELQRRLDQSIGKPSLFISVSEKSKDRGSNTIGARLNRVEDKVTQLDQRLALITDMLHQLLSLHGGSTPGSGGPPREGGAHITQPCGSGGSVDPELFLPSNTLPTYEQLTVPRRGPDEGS
# Test: enhancement of KCNQ1 channel thallium flux – FluxOR thallium flux, CHO cells, duplicates, confirmation (AID 493007;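 active = potentiation averaged over duplicate wells exceeding buffer-only control mean by more than 3 SD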;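 as to outcome: cells depolarized by a potassium plus thallium sulfate stimulus after compound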;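 as to potentiation: 0% = buffer-only wells and 100% = R-L3 activator control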)
# Details: KCNQ1 cell line, FluxOR thallium flux fluorescence, at 10 µM; hits give high values, % of reference activator effect, buffer zero
# Outline: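 Assay system: CHO cells carrying KCNQ1 | Controls: Buffer and R-L3 controls | Schedule: FluxOR dye loading 90 min, compound exposure 20 min, room temperature | Read-out: Baseline-normalized fluorescence change, percent of buffer-to-R-L3 range | Replicates: Each compound tested in duplicate | Technique: Kinetic thallium influx fluorescence with FluxOR dye, 10 s baseline, 110 s post-stimulus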
Compound,outcome,potentiation
CCn1c2ccccc2c2cc(CC(N)=O)ccc21,inactive,
CC(NC(=O)c1ccco1)C(=O)N(C)Cc1ccc(C(F)(F)F)cc1 (stereo not given),inactive,
C/C(=N\Nc1nc(C)c(C)s1)c1ccc([N+](=O)[O-])cc1,,43% (active)
COc1cccc(-c2nc(=S)c3c(o2)CCCC3)c1,inactive,
O=C(NC(=S)Nc1ccccc1)c1cncc(C#Cc2ccccc2)c1,,37% (active)
CN(C)CCCN(C(=O)CCOc1ccccc1)c1nc2c(F)cccc2s1,inactive,
Cc1cccc(OCc2n[nH]c(=S)n2C2CCCCC2)c1,inactive,
COc1cc(OC)cc(-c2nnc(Nc3nc4c(F)cccc4s3)o2)c1,inactive,
O=C(NC1(O)C(=O)c2ccccc2C1=O)c1ccc(C(F)(F)F)cc1,inactive,
Cn1c(O)c(N=NC(=S)Nc2ccccc2F)c2cc(S(=O)(=O)N3CCOCC3)ccc21,inactive,
O=C(O)CCn1c(-c2ccccc2)cc2ccccc21,inactive,
S=c1[nH]nc(-c2ccco2)n1/N=C/C(Cl)=C/c1ccccc1,,26% (active)
N#CC(c1ccccc1)c1ccc2c(C(F)(F)F)cc(C(F)(F)F)nc2n1 (stereo not given),,129% (active)
CCOC(=O)SC1=N/C(=C\c2ccc(N(C)C)cc2)C(=O)S1,inactive,
NNc1nc2c(F)cc(F)cc2s1,inactive,
CCCCn1c(=O)[nH]c(=O)c2c1nc(Cn1ncc(Cl)c(Cl)c1=O)n2CCC,inactive,
O=C(N/C(=C\c1ccc([N+](=O)[O-])cc1)C(=O)N1CCCCC1)c1ccco1,inactive,
O=C(CNC(=S)NC(=O)c1ccc(Br)o1)c1ccccc1,inactive,
Cc1ccc(Nc2ccc([N+](=O)[O-])cn2)cc1Cl,inactive,
CCN(Cc1ccccc1)C1CCN(Cc2ccccc2)CC1,inactive,

Compound,outcome,potentiation
Cc1ccc(/C(O)=C/C(=O)C(=O)NNC(=O)C(O)(c2ccccc2)c2ccccc2)cc1,inactive,
S=c1[nH]nc(COc2ccccc2)n1/N=C/c1ccc(Cl)cc1Cl,inactive,
O=C(NC(=S)Nc1ccc(Cl)cn1)c1cccs1,inactive,
CSc1nc(SCC(=O)O)c2sc3nc(-c4ccccc4)c4c(c3c2n1)CCC4,,30% (active)
O=C(NC(=S)Nc1ccc(CN2CCOCC2)cc1)c1ccc(-c2cccc(Cl)c2)o1,,64% (active)
Cn1c(SCC(=O)NC2CC2)nnc1-c1cccs1,inactive,
CCCOc1ccccc1NS(=O)(=O)c1ccc2[nH]c(=O)[nH]c2c1,inactive,
O=C(NNc1cc(N2CCOCC2)nc(N2CCOCC2)n1)C12CC3CC(CC(C3)C1)C2,,51% (active)
CCOc1cccc(/C=N/NC(=O)C2CCCC2)c1O,inactive,
COc1ccc(C(=O)NNC(=O)C(=O)NCc2ccccc2)cc1,,29% (active)
CCCCNC(=O)CCc1c(C)nc2c(c(C)nn2-c2ccccc2)c1C,inactive,
Cn1c(=O)cc(NCc2ccccc2)[nH]c1=O,inactive,
S=c1[nH]cnc2scc(-c3ccc(Br)cc3)c12,,32.5% (active)
COC(=O)C1=C(C)N(c2ccc(F)c(Cl)c2)C(=O)C1,inactive,
COc1cccc(NC(=S)NC(=O)c2c(Cl)c(C)nn2C)c1,inactive,
CCN(CC)S(=O)(=O)c1ccc(NC(=O)c2cccnc2Cl)c(NC(=O)c2cccnc2Cl)c1,,43% (active)
CCOC(=O)c1c(C)cccc1OCC(N)=O,inactive,
COCCOC(=O)/C(=C/c1ccc(OC(=O)c2ccccc2)cc1)C(C)=O,inactive,
Cc1cccc(C(=O)NC(=S)NNC(=O)COc2c(C)cccc2C)c1,,29.5% (active)
COc1ccc(C(=O)/C=C/C(=O)N(CC(=O)NC2CCCCC2)Cc2ccccc2)c(O)c1,,25% (active)
